# “And” between values parts separate entries of the source, which are not always exact repeats. Equal entries are not always repeated.
# Assays:
# HePTP H237A mutant = biological target: T1, HePTP H237A mutant (Homo sapiens, UniProt P35236, H258A); assay: Dose-response OMFP phosphatase assay, HePTP H237A mutant; format: biochemical; conditions: read-out: IC50 HePTP H237A
# T1 sequence (P35236 22-360 H258A limits assumed): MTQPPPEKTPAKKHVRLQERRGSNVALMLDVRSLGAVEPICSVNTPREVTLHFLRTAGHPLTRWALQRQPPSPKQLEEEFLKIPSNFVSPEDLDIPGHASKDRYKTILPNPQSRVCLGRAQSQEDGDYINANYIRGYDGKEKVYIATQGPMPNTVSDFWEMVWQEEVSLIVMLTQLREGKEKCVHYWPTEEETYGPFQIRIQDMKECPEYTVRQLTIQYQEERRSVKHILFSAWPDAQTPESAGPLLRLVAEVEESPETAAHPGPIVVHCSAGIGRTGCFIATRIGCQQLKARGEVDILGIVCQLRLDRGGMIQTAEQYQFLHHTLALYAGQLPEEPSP
# TCPTP = biological target: T2, TCPTP (Homo sapiens, UniProt P17706); assay: Dose-response OMFP phosphatase assay, TCPTP; format: biochemical; conditions: read-out: IC50 TCPTP; OMFP substrate
# T2 sequence (P17706 1-415): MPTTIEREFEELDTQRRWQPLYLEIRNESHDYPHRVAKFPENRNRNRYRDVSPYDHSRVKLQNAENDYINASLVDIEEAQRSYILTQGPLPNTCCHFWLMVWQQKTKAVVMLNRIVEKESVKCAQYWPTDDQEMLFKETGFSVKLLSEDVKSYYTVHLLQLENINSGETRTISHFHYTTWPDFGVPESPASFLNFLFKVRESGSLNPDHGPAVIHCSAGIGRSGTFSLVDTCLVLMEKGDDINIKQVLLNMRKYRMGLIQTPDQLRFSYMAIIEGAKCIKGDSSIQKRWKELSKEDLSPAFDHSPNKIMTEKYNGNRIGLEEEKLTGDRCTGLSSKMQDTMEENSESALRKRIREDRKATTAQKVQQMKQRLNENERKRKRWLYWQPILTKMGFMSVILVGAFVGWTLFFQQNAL
# Method in brief: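 Ten-point 2-fold dilution series of test compound prepared in DMSO. Fluorescence (ex 485/em 528 nm) read in kinetic mode over 10 min; progress-curve slopes taken as activity. IC50 by nonlinear regression (sigmoidal, variable slope).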
# [1] = test system: ERK1/2 and p38 phosphorylation in splenocytes; assay: Immunoblot of phosphorylation levels in spleen of mice injected i.p.; format: in vivo, C57B6 mice; conditions: mouse spleen, doses and time points used
# Method in brief: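 C57B6 mice given test compound i.p. at 3 or 5 mg kg-1, or vehicle; spleens taken 3 h or 6 h later (3 mice per dose and time). Spleen sonicated in Tris pH 7.4 buffer with phosphatase and protease inhibitors; 800 × g supernatant used. Blotted for pS473-AKT, pS23-HePTP, pERK1/2 and pp38, normalised to total protein then GAPDH. ANOVA/Tukey or t-test.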
# HePTP = biological target: T3, HePTP (Homo sapiens, UniProt P35236); assay: Dose-response OMFP phosphatase assay, HePTP; format: biochemical
# T3 sequence (P35236 1-360): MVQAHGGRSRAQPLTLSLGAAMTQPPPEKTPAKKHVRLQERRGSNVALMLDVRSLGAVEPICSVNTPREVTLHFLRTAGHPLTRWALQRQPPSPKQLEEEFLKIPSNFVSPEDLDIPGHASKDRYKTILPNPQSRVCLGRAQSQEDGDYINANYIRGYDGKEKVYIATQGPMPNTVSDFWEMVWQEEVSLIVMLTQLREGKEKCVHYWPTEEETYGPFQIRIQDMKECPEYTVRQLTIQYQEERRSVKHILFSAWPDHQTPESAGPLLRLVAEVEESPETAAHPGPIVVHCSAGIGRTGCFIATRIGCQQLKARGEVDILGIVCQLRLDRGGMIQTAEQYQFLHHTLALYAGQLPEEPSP
# [2] = test system: ERK1/2 and p38 phosphorylation in Jurkat TAg T cells; assay: Immunoblot of pERK1/2, pp38 and pMEK in TCR-stimulated Jurkat TAg T cells; format: cell-based, human
# Method in brief: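 Jurkat TAg T cells preincubated with test compound or DMSO (0.2% in time course) for 45 min at 37°C, then stimulated with OKT3 at 500 ng mL-1 for 5 min. Cells lysed at once, or washed and held in fresh RPMI 1640 for set times. Immunoblotted for phospho-ERK1/2, p38 and MEK; bands normalised to total protein (time course also to GAPDH). Mean ± SEM; Student's t-test; 3–4 independent experiments.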
# Tissue concentration = format: in vivo, C57B6 mice; conditions: mice
# STEP = biological target: T4, STEP (Homo sapiens, UniProt P54829); assay: Dose-response OMFP phosphatase assay, STEP; format: biochemical; conditions: read-out: IC50 STEP; OMFP substrate
# T4 sequence (P54829 1-565): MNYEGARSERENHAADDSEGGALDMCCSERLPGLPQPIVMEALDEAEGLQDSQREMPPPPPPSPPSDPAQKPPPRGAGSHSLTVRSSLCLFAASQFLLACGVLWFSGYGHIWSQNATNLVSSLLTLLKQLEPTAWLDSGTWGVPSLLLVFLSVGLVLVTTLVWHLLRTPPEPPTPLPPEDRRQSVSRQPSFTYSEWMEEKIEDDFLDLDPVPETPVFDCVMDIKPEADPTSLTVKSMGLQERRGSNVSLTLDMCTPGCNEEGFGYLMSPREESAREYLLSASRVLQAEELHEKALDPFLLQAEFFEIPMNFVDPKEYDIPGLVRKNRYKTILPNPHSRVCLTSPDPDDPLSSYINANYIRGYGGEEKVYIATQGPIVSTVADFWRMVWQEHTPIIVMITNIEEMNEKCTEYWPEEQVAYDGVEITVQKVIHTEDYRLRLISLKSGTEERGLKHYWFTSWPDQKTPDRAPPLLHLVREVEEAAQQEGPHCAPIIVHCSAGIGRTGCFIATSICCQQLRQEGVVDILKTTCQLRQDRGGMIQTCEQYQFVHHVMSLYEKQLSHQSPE
# [3] = Serum concentration in mice after i.p. injection; format: in vivo; conditions: i.p. 3 mg/kg
# Method in brief: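 Mice dosed i.p. at 3 mg/kg with test compound. Blood serum collected 5, 20, 60 and 120 min after injection for measurement of compound concentration.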
# [4] = 4 μM preincubation, before TCR stimulation, stimulated DMSO = 100%
# [5] = 4 μM, OKT3 stimulation, DMSO = 100%
# [6] = 4 μM, up to 2 h after TCR stimulation
# [7] = 40 μM, 45 min preincubation, OKT3 5 min, vs DMSO
structure (smiles),measurement,setting,value
O=C(O)c1ccccc1-c1ccc(/C=c2\sc3nc4cc(Br)cnc4n3c2=O)o1 [Compound 1],IC50,HePTP H237A mutant,2800 nM
same,IC50,TCPTP,1000 nM
same,AKT phosphorylation levels,[1],no change
same,phospho-HePTP (pS23) levels,[1],No changes
same,time-dependent inhibition of HePTP (progress curves),HePTP; progress curves linear over 98 min at different concentrations,no time-dependent inhibition
same,IC50,"HePTP; read-out: IC50 HePTP, OMFP substrate",210 nM
same,basal pERK1/2 phosphorylation level,[2]; [4],22.0 ± 2.5%
same,basal pp38 phosphorylation level,[2]; [4],55.0 ± 5.8%
same,pERK1/2 level after TCR stimulation,[2]; [5],134.3 ± 4.9%
same,pp38 level after TCR stimulation,[2]; [5],125.5 ± 4.0%
same,time course of pERK1/2 levels after stimulation,[2]; [6],remained constant up to 1 h after stimulation
same,time course of pp38 levels after stimulation,[2]; [6],remained unchanged
same,pERK1/2 levels,[2]; [7],augmented
same,pMEK levels (activation of MEK),[2]; [7],unchanged
same,pp38 levels,[2]; [7],augmented
same,pMEK levels in dose-response,[2]; concentrations as high as 40 μM,not affected
same,blood-brain-barrier crossing,Tissue concentration; i.p.,does not appear to cross the BBB
same,concentration in the spleen tissue,Tissue concentration; i.p.,< 500 nM
same,compound in cerebellum,"Tissue concentration; i.p. 3 or 5 mg/kg, 3 h",could not be detected
same,compound in brain tissue,"Tissue concentration; i.p. 3 or 5 mg/kg, 3 h, detection limit ~1 nM",could not be detected
same,concentration in splenocytes,"Tissue concentration; i.p., 6 h after injection",265 ± 119 nM
same,IC50,STEP,6300 nM
same,serum concentration (peak),"[3]; 20 min, 3 mg/kg",1240 ± 170 nM and 1240 nM
same,serum concentration,[3]; 2 h,18 ± 10 nM

# Reference: article PMC3288537 (ACS Chemical Biology, 2011)
